Data taken from BindingDB's records for doi:10.1021/jm3006355 (Bar-Ilan University, 2012).

Molecular target: P2Y purinoceptor 1 (Meleagris gallopavo, UniProt P49652)
Experiment: Agonist activity at turkey P2Y1R expressed in 1321N1 cells assessed as increase in intracellular calcium concentration by spectrofluorimetry
How it was run: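 Cell suspensions were treated with nucleotide at various concentrations at 37 °C in 10 mM Hepes-buffered saline pH 7.4 with 1 mM CaCl2 and 1 mM MgCl2. Maximal [Ca2+]i rise was read by dual-excitation spectrofluorometry and fitted to give EC50. Three experiments on separate days.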

Chain of P2Y purinoceptor 1 (P49652 whole entry): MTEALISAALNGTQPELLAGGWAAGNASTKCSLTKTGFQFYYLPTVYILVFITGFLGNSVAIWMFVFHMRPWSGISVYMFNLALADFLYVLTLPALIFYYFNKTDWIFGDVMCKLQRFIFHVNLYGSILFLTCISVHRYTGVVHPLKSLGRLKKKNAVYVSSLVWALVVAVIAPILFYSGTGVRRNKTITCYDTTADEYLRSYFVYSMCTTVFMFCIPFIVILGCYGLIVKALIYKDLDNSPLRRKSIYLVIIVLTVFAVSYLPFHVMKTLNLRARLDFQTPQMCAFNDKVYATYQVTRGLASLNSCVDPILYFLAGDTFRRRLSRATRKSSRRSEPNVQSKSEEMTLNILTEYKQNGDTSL

With `B[P@@](=O)(OC[C@H]1O[C@@H](n2cnc3c(N)nc(SC)nc32)[C@H](O)[C@@H]1O)OP(=O)(O)O` as the compound, how does the EC50 read?
The EC50 was 34 nM.
